Source: publication PMC11600146 (JACS Au, 2024)
Converted amounts (≈) assume the structure as drawn. “Also recorded” adds a separate entry of the source.

Key:
[1] = system: K. pneumoniae 10031; test: MIC assay, broth microdilution; format: cell-based; conditions: Klebsiella pneumoniae, 10031, 22 h, read-out: K. pneumoniae 10031 MIC (μg/mL)
In short: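 Broth microdilution adapted from NCCLS methods. Overnight cultures were diluted to OD600 0.006 in cation-adjusted Mueller–Hinton medium with 7% DMSO and incubated with a range of test compound concentrations at 37 °C for 22 h. MTT (5 mg/mL) was added for 3 h, solubilized with 2-propanol, and read as the absorbance difference at 570 and 690 nm. MIC was the lowest concentration with readings within 4-fold of bacteria-free wells.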

[2] = system: E. coli 25922; test: MIC assay, broth microdilution; format: cell-based; conditions: Escherichia coli, 25922, 22 h, read-out: E. coli 25922 MIC (μg/mL)
[3] = target: T1, K. pneumoniae LpxH (Klebsiella pneumoniae, UniProt A6T5R0); test: LpxE-coupled LpxH activity assay; format: biochemical
T1 sequence (A6T5R0 1-240): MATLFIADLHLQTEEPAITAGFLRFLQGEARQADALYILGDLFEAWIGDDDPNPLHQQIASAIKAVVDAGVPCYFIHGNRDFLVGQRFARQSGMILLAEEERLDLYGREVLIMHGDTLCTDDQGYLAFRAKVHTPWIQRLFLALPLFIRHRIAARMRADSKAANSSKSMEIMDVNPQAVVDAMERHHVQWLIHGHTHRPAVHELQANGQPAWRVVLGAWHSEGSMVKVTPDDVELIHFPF
In short: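 LpxE-coupled assay with GB1-K. pneumoniae LpxH-His10, 10 ng/mL final (1 ng/mL for two analogs, with an extended time course), 100 μM UDP-DAGn. Buffer: Tris-HCl pH 8.0, BSA, Triton X-100, 1 mM MnCl2, DTT, 10% DMSO. Reaction at 37 °C; time-point aliquots quenched with 5 mM EDTA, then A. aeolicus LpxE 5 μg/mL for 30 min, formic acid, malachite green, A620. Triplicates. IC50 from dose–response fit; Ki = IC50/(1+[S]/KM), KM 68.1 μM.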

[4] = system: K. pneumoniae 10031; test: Spontaneous resistance development; format: cell-based
In short: (§1)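 Five to six colonies per strain, from antibiotic-free LB agar, grown to OD 1 and concentrated tenfold. […] Colonies repassaged on fresh 8× MIC plates for 48 h, counted and sequenced. Frequency is resistant growth divided by initial inoculum density.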

[5] = system: E. coli 25922; test: Spontaneous resistance development; format: cell-based
In short: as §1

[6] = system: HEK293 cells; test: In vitro cytotoxicity, CellTiter-Glo 2.0 cell viability assay; format: cell-based
[7] = system: HepG2 cells; test: as above; format: cell-based; conditions: HepG2, 100 μM (63 μg/mL), 24 h
[8] = target: T2, E. coli LpxH (Escherichia coli, UniProt P43341); test: LpxE-coupled LpxH activity assay; format: biochemical
T2 sequence (P43341 1-240): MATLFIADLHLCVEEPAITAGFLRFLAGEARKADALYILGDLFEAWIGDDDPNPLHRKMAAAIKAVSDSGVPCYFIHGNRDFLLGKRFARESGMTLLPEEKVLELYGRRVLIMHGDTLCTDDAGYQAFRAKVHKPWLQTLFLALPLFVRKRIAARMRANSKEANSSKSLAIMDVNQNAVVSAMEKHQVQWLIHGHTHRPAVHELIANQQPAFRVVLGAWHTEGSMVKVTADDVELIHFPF
In short: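 LpxE-coupled assay with GB1-E. coli LpxH-His10 (10 ng/mL in 2× enzyme/inhibitor mix; 0.5 ng/mL final for two analogs, with a longer time course). Mixes were preincubated 10 min at 37 °C and quenched with EDTA, then LpxE 30 min, malachite green, A620. Run in triplicate. IC50 fitted; Ki from competitive equation, KM 61.7 μM.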

[9] = system: K. pneumoniae 10031; test: Time-kill kinetics; format: cell-based

| MIC [1] [µg/mL] | SMILES | MIC [2] [µg/mL] | IC50 [3] [nM] | Rate of spontaneous resistance mutations @4× MIC ([4]; K. pneumoniae 10031, 4× MIC) | Rate of spontaneous resistance mutations @8× MIC ([4]; K. pneumoniae 10031, 8× MIC) | Rate of spontaneous resistance mutations @4× MIC ([5]; E. coli 25922, 4× MIC) | Rate of spontaneous resistance mutations @8× MIC ([5]; E. coli 25922, 8× MIC) | cytotoxicity (cell viability) ([6]; HEK293, 100 μM (63 μg/mL), 24 h) | safety index ([6]; no cytotoxicity at 63 μg/mL in HEK293 or HepG2 versus MICs 0.31 and 0.04 μg/mL) [fold] | cytotoxicity (cell viability) [7] | IC50 [8] [nM] | type of antibiotic action ([9]; time-kill, regrowth prevented up to 24 h at or above the MIC) | reduction of bacterial viability ([9]; within 6 h, at or above the MIC) [fold] |
| --- | --- | --- | --- | --- | --- | --- | --- | --- | --- | --- | --- | --- | --- |
| 0.08 (≈ 0.164 µM) | CC(=O)N1CCc2cc(S(=O)(=O)N3CCN(c4cc(C(F)(F)F)cc(Cl)n4)CC3)ccc21 [JH-LPH-92] | > 64 | – | – | – | – | – | – | – | – | – | – | – |
| 1.3 (≈ 2.85 µM) | CC(=O)N1CCc2cc(S(=O)(=O)N3CCN(c4nccc(C(F)(F)F)n4)CC3)ccc21 [JH-LPH-93] | – | 100 | – | – | – | – | – | – | – | – | – | – |
| – | CN(c1ccccc1C(=O)Nc1ccc(S(=O)(=O)N2CCN(c3cc(C(F)(F)F)cc(Cl)n3)CC2)cc1)S(C)(=O)=O [JH-LPH-107] | 0.31 (≈ 0.49 µM) | 0.13 | 2.0 × 10^-9 | 9.1 × 10^-10 | 2.5 × 10^-9 | 1.4 × 10^-9 | did not cause any significant cytotoxicity; also recorded: no significant cytotoxicity | > 100 | did not cause any significant cytotoxicity; also recorded: no significant cytotoxicity | 0.13 | bactericidal | > 1000 |
